{"source": "paper PMC5929363", "about": "(Radiology, 2017)", "key": {"[1]": {"assay": "Gd biodistribution in ex vivo rat tissue by ICP-MS", "summary_of_the_method": "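Rats dosed i.v. with 10 μmol/kg probe. Tissues harvested ex vivo 1 and 14 days post-injection. Gadolinium measured by ICP-MS and expressed as % injected dose per gram of tissue.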"}, "[2]": {"assay": "Gd elimination route", "type": "in vivo", "settings": "rat, 24-hour collection period, % of the Gd recovered"}, "[3]": {"assay": "Gd blood plasma clearance in rats", "type": "in vivo", "settings": "rat, after 10 μmol/kg i.v., exponential decay fit, n=4/time point", "summary_of_the_method": "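After i.v. probe injection, rat blood plasma sampled over 2 h (n = 4 per time point). Gadolinium quantified by HPLC/ICP-MS. Plasma concentration–time data fitted to exponential decay to give clearance half-life.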"}, "[4]": {"assay": "In vivo plasma stability/metabolites by HPLC-ICP-MS", "parameters": "species or system rat", "settings": "HPLC-ICP-MS of blood plasma", "summary_of_the_method": "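Rat plasma sampled over 2 h after i.v. probe injection. HPLC/ICP-MS separated intact probe from any metabolites. Intact probe expressed as percentage of circulating gadolinium at each time point.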"}, "[5]": {"test_system": "CCl4 mouse model of liver fibrosis", "assay": "Molecular MR imaging of liver fibrosis, CCl4 mouse model, 7.0 T", "type": "in vivo", "summary_of_the_method": "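C57BL6 mice received i.p. CCl4 0.4 μL/g (1:5 in olive oil) twice weekly for 10 weeks; controls received olive oil. Mice were imaged at baseline and 1 week after the last dose at 7.0 T under 1–2% isoflurane, using ungated T1-weighted RARE (TE 4.5 ms, factor 8, TR 600 ms) before and up to 30 min after i.v. 10 μmol/kg. Liver–muscle ΔCNR was analysed as AUC and at the time of maximal difference between fitted exponential curves. Analysis was blinded.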"}, "[6]": {"test_system": "BDL rat model of liver fibrosis", "assay": "Molecular MR imaging of liver fibrosis, BDL rat model, 1.5 T", "type": "in vivo", "settings": "for ΔCNR at 15 minutes post CM-101 / Area under the ΔCNR curve (AUC), liver vs muscle: 1.5 T", "summary_of_the_method": "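Male CD rats underwent common bile duct ligation or sham surgery and were imaged at day 19. Imaging at 1.5 T under 1–2% isoflurane used respiratory-gated 3D inversion-recovery FLASH (TI 250 ms, TE 2.44 ms, effective TR ~1000 ms), before and up to 30 min after i.v. 10 μmol/kg. ΔCNR was liver-minus-muscle SNR, giving AUC and ΔCNR at the maximal diseased–control difference time. R1 maps (TI 50–1000 ms) were acquired pre and 30 min post and fitted voxelwise. Analysis was blinded.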"}, "[7]": {"settings": "baseline mice, n=11, 10 μmol/kg i.v."}, "[8]": {"settings": "sham rats, n=11, 10 μmol/kg i.v."}}, "data": [{"smiles": "CC(C)C[C@H](NC(=O)[C@@H]1CSSC[C@H](NC(=O)[C@H](Cc2c[nH]cn2)NC(=O)[C@H](Cc2c[nH]c3ccccc23)NC(=O)[C@H](CCCCNC(=O)CCC(C(=O)O)N2CCN(CC(=O)O)CCN(CC(=O)O)CCN(CC(=O)O)CC2)NC(=O)CNC(=O)CCC(C(=O)O)N2CCN(CC(=O)O)CCN(CC(=O)O)CCN(CC(=O)O)CC2)C(=O)N[C@@H]([C@@H](C)O)C(=O)N[C@@H]([C@@H](C)O)C(=O)N[C@@H](CCCCNC(=O)CCC(C(=O)O)N2CCN(CC(=O)O)CCN(CC(=O)O)CCN(CC(=O)O)CC2)C(=O)N[C@@H](Cc2ccccc2)C(=O)N2CCC[C@H]2C(=O)N[C@@H](Cc2c[nH]cn2)C(=O)N[C@@H](Cc2c[nH]cn2)C(=O)N[C@@H](Cc2ccc(O)cc2)C(=O)N1)C(=O)N[C@@H](Cc1ccc(O)cc1)C(=O)N[C@@H](Cc1ccc(-c2ccccc2)cc1)C(N)=O", "note": "(stereo partly drawn) [CM-101]", "values": [{"measurement": "Fold drop of tissue Gd levels from 24-hours to 14 days", "setting": "[1]; rat tissues", "result": "about 10 fold"}, {"measurement": "Tissue Gd levels at 24-hours (upper bound over all tissues)", "setting": "[1]; rat, all tissues, 24 hours after CM-101 injection", "result": "< 3.9±0.6", "unit": "%ID/g"}, {"measurement": "Gd (% ID/g) @ 24-hours, Bone", "setting": "[1]; rat, bone, 24 hours after 10 μmol/kg i.v., ICP-MS, n=7", "result": "0.07±0.02", "unit": "% ID/g"}, {"measurement": "Gd (% ID/g) @ 14-days, Bone", "setting": "[1]; rat, bone, 14 days after 10 μmol/kg i.v., ICP-MS, n=8", "result": 0.01, "unit": "% ID/g"}, {"measurement": "Gd (% ID/g) @ 14-days, Kidney", "setting": "[1]; rat, kidney, 14 days after 10 μmol/kg i.v., ICP-MS, n=8", "result": "0.33±0.12", "unit": "% ID/g"}, {"measurement": "Gd recovered found in the feces", "setting": "[2]", "result": 0.8, "unit": "%"}, {"measurement": "Gd recovered found in the urine", "setting": "[2]", "result": 99.2, "unit": "%"}, {"measurement": "Gd blood plasma clearance half-life t1/2", "setting": "[3]", "result": "6.8 ± 2.4", "unit": "min"}, {"measurement": "Intact CM-101 as % of circulating Gd in plasma", "setting": "[4]; 60 – 120 minutes post injection", "result": "about 50%"}, {"measurement": "Intact CM-101 as % of circulating Gd in plasma", "setting": "[4]; 3 minutes post injection", "result": 97, "unit": "%"}, {"measurement": "Intact CM-101 as % of circulating Gd in plasma", "setting": "[4]; 15 minutes post injection", "result": 77, "unit": "%"}, {"measurement": "Area under the ΔCNR curve (AUC), liver vs muscle", "setting": "[5]; CCl4 treated mice (10 weeks), n=8, 10 μmol/kg i.v.", "result": "601±150"}, {"measurement": "ΔCNR at 10 minutes post CM-101", "setting": "[5]; CCl4 treated mice, n=8, 10 μmol/kg i.v.", "result": "18.3±6.5"}, {"measurement": "Area under the ΔCNR curve (AUC), liver vs muscle", "setting": "[5]; [7]", "result": "163±54"}, {"measurement": "ΔCNR at 10 minutes post CM-101", "setting": "[5]; [7]", "result": "5.2±1.0"}, {"measurement": "ΔCNR at 15 minutes post CM-101", "setting": "[6]; BDL rats, n=8, 10 μmol/kg i.v.", "result": "13.6±3.2"}, {"measurement": "Change in liver R1 relaxation rate (ΔR1) 30 minutes post CM-101 injection", "setting": "[6]; BDL rats, n=8, 1.5 T", "result": "0.50 ± 0.23", "unit": "s⁻¹"}, {"measurement": "Area under the ΔCNR curve (AUC), liver vs muscle", "setting": "[6]; BDL rats, n=8, 19 days post procedure, 10 μmol/kg i.v.", "result": "73.1±17.1"}, {"measurement": "Area under the ΔCNR curve (AUC), liver vs muscle", "setting": "[6]; [8]", "result": "23.2±15.2"}, {"measurement": "ΔCNR at 15 minutes post CM-101", "setting": "[6]; [8]", "result": "5.7±4.2"}, {"measurement": "Change in liver R1 relaxation rate (ΔR1) 30 minutes post CM-101 injection", "setting": "[6]; sham rats, n=11, 1.5 T", "result": "0.15 ± 0.14", "unit": "s⁻¹"}]}]}
